Data published in ChEMBL document CHEMBL1649533, “GES-11, a novel integron-associated GES variant in Acinetobacter baumannii” (2009).
In brackets after ≈: the same amount, converted by molar mass.

Tests used:
Type in all cases: functional
Escherichia coli [1] = assay: Antibacterial activity against […] OmpF and OmpC porin-deficient Escherichia coli HB4
Acinetobacter baumannii [2] = assay: Antibacterial activity against Acinetobacter baumannii BM4674 isolated from the tibia fracture of a patient by Etest method
Procedure, shortened: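 MICs read by Etest gradient strips on Mueller-Hinton agar against the clinical isolate (Nancy, France, September 2008); reported in μg/ml and interpreted with Comité de l'Antibiogramme de la Société Française de Microbiologie breakpoints.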

Escherichia coli [3] = assay: Antibacterial activity against ESBL-positive Escherichia coli Top10 harboring plasmid AT517
Acinetobacter baumannii [4] = assay: Antibacterial activity against Acinetobacter baumannii BM4652
Procedure, shortened: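 MIC by Etest on Mueller-Hinton agar; interpretation by Comité de l'Antibiogramme de la Société Française de Microbiologie breakpoints. A. baumannii BM4652 is the recipient strain used in conjugation with BM4674 (solid medium; transconjugants selected on apramycin 80 μg/ml plus ceftazidime 16 μg/ml). MIC values in μg/ml.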

Acinetobacter baumannii [5] = assay: Antibacterial activity against Acinetobacter baumannii BM4652 harboring plasmid IP847
Escherichia coli [6] = assay: Antibacterial activity against […] OmpF and OmpC porin-deficient Escherichia coli HB4 harboring plasmid AT517
Escherichia coli [7] = assay: Antibacterial activity against Escherichia coli Top10

| SMILES | MIC (Escherichia coli [1]) [µg/mL] | MIC (Acinetobacter baumannii [2]) [µg/mL] | MIC (Escherichia coli [3]) [µg/mL] | MIC (Acinetobacter baumannii [4]) [µg/mL] | MIC (Acinetobacter baumannii [5]) [µg/mL] | MIC (Escherichia coli [6]) [µg/mL] | MIC (Escherichia coli [7]) [µg/mL] |
| --- | --- | --- | --- | --- | --- | --- | --- |
| C[C@H]1[C@H](NC(=O)/C(=N\OC(C)(C)C(=O)O)c2csc(N)n2)C(=O)N1S(=O)(=O)O [AZTREONAM] | 0.75 (≈ 1.72 µM) | > 256 | 24 (≈ 55.1 µM) | 1 (≈ 2.3 µM) | > 256 | 48 (≈ 110 µM) | 0.125 (≈ 0.287 µM) |
| CO/N=C(\C(=O)N[C@@H]1C(=O)N2C(C(=O)[O-])=C(C[N+]3(C)CCCC3)CS[C@H]12)c1csc(N)n1 [CEFEPIME] | 0.5 (≈ 1.04 µM) | > 256 | 2 (≈ 4.16 µM) | 0.19 (≈ 0.395 µM) | 64 (≈ 133 µM) | 96 (≈ 200 µM) | 0.032 (≈ 0.0666 µM) |
| CO/N=C(\C(=O)N[C@@H]1C(=O)N2C(C(=O)O)=C(COC(C)=O)CS[C@H]12)c1csc(N)n1 [CEFOTAXIME] | 0.5 (≈ 1.1 µM) | > 256 | > 256 | 1 (≈ 2.2 µM) | > 256 | > 256 | 0.064 (≈ 0.141 µM) |
| CO[C@@]1(NC(=O)Cc2cccs2)C(=O)N2C(C(=O)O)=C(COC(N)=O)CS[C@@H]21 [CEFOXITIN] | 96 (≈ 225 µM) | 192 (≈ 449 µM) | 6 (≈ 14 µM) | 8 (≈ 18.7 µM) | 12 (≈ 28.1 µM) | > 256 | 6 (≈ 14 µM) |
| CC(C)(O/N=C(\C(=O)N[C@@H]1C(=O)N2C(C(=O)[O-])=C(C[n+]3ccccc3)CS[C@H]12)c1csc(N)n1)C(=O)O [CEFTAZIDIME] | 0.5 (≈ 0.915 µM) | > 256 | > 256 | 1.5 (≈ 2.74 µM) | > 256 | > 256 | 0.75 (≈ 1.37 µM) |
| C[C@@H](O)[C@H]1C(=O)N2C(C(=O)O)=C(SCCNC=N)C[C@H]12 [IMIPENEM ANHYDROUS] | 0.125 (≈ 0.418 µM) | 4 (≈ 13.4 µM) |  | 0.125 (≈ 0.418 µM) | 0.75 (≈ 2.51 µM) | 8 (≈ 26.7 µM) | 0.19 (≈ 0.635 µM) |
| C[C@@H](O)[C@H]1C(=O)N2C(C(=O)O)=C(S[C@@H]3CN[C@H](C(=O)N(C)C)C3)[C@H](C)[C@H]12 [MEROPENEM] | 0.25 (≈ 0.652 µM) | 6 (≈ 15.6 µM) | 0.047 (≈ 0.123 µM) | 0.064 (≈ 0.167 µM) | 1.5 (≈ 3.91 µM) | 4 (≈ 10.4 µM) | 0.016 (≈ 0.0417 µM) |
